Source: ChEMBL document CHEMBL1149635, “New chemical tools for investigating human mitotic kinesin Eg5” (Bioorg Med Chem, 2007)
Activity calls are given as the source filed them. The rule behind the calls is not given here.

tested on: HeLa; test: Cell cycle arrest in human HeLa cells assessed as 4N DNA content at 25 uM after 24 hrs; type: functional; conditions: not given
In short: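 HeLa cells exposed 24 h; two-dimensional flow cytometry with MPM-2 antibody (mitosis-specific phosphoepitopes, FITC-conjugated secondary) and propidium iodide for DNA content; 10,000 events per sample, aggregates gated out; 4N population and fraction MPM-2 positive scored.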

`COC(=O)Nc1nc2cc(C(=O)c3cccs3)ccc2[nH]1` [NOCODAZOLE] was tested. Which Activity did it give?
Its Activity is 82%.

molecular target: T1, Kinesin-like protein KIF11 (Homo sapiens) (UniProt P52732); test: Inhibition of microtubule-stimulated Eg5 ATPase activity expressed in Escherichia coli at 500 uM after 12 hrs; type: functional; conditions: not given
T1 sequence (whole entry): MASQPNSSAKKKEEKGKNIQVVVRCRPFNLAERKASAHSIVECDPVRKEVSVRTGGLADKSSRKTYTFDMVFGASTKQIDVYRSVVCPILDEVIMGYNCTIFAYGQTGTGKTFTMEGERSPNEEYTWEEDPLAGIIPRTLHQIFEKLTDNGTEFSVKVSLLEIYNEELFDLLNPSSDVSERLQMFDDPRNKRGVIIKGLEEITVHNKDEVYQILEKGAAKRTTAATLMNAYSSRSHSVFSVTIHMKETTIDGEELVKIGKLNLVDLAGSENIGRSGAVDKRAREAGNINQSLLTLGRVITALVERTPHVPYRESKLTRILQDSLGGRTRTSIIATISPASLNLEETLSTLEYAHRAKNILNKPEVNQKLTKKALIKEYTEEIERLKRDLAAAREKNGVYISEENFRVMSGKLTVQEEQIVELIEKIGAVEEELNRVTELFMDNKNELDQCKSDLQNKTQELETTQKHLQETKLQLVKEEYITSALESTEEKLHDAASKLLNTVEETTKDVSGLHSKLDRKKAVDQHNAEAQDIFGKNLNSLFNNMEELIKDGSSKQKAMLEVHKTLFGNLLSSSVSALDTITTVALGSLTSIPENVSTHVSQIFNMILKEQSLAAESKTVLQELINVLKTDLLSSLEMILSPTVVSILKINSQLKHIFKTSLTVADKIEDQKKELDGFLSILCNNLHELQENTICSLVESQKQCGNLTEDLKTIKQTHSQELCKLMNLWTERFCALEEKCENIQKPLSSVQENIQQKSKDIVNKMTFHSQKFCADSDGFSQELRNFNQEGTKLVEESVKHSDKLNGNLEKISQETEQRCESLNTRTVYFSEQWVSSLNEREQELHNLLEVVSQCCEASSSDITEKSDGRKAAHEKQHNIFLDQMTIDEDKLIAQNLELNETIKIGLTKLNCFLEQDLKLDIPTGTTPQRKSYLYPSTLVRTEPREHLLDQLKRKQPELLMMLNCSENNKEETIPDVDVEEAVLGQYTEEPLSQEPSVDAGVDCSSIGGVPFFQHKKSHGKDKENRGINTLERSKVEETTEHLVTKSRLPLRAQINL

Which Activity does the source give for `CCOC(=O)C1=C(C)N(CCOCCOCCO)C(=S)NC1c1cccc(O)c1` (stereo not given) here?
Its Activity is “inactive”.

For `CCOC(=O)C1=C(C)NC(=S)NC1c1ccc(OCCOCCOCCO)c(O)c1` (stereo not given), which Activity is on record?
The Activity was “inactive”.

How did the Activity turn out when `CCOC(=O)C1=C(C)NC(=S)NC1c1ccc(O)c(O)c1` (stereo not given) was run?
The Activity was “inactive”.

With `CCOC(=O)C1=C(C)NC(=S)NC1c1cc(OC(C)=O)ccc1OC(C)=O` (stereo not given) as the compound, how does the Activity read?
The Activity was “inactive”.

How did the Activity turn out when `CCOC(=O)C1=C(C)NC(SCC)=NC1c1cccc(O)c1` (stereo not given) was run?
The Activity was “inactive”.

`CCOC(=O)C1=C(C)NC(=S)N(C(C)=O)C1c1cccc(O)c1` (stereo not given) was tested. Which Activity did it give?
Its Activity is “inactive”.

For `CCOC(=O)C1=C(C)NC(=S)NC1c1cccc(OC(C)=O)c1` (stereo not given), which Activity is on record?
The Activity was “inactive”.

How did the Activity turn out when `CCOC(=O)C1=C(C)NC(=S)NC1c1cc(O)ccc1[N+](=O)[O-]` (stereo not given) was run?
Its Activity is “inactive”.

With `CCOC(=O)C1=C(C)NC(=S)NC1c1cc(O)ccc1O` (stereo not given) as the compound, how does the Activity read?
The Activity was “inactive”.

`CCOC(=O)C1=C(C)NC(=S)N(C(C)=O)C1c1cccc(OC(C)=O)c1` (stereo not given) was tested. Which Activity did it give?
Its Activity is “inactive”.

How did the Activity turn out when `CCOC(=O)C1=C(C)N=C(SCc2ccccc2)NC1c1cccc(O)c1` (stereo not given) was run?
Its Activity is “inactive”.

tested on: HeLa; test: Induction of monoastral spindles in HeLa cells at 50 uM after 7 hrs; type: functional, Homo sapiens; conditions: not given
In short: (§1)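 Fixed 1% paraformaldehyde-PBS 37 °C 3 min, then methanol −20 °C 5 min; anti-β-tubulin plus FITC secondary, propidium iodide counterstain. Monoastral spindles counted as percentage of mitotic cells; <25% deemed not significant.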

Which Activity does the source give for `CCOC(=O)C1=C(C)N(CCOCCOCCO)C(=S)NC1c1cccc(O)c1` (stereo not given) here?
The Activity was under 25%.

With `CCOC(=O)C1=C(C)NC(=S)NC1c1ccc(OCCOCCOCCO)c(O)c1` (stereo not given) as the compound, how does the Activity read?
The Activity was under 25%.

For `CCOC(=O)C1=C(C)NC(=S)NC1c1ccc(O)c(O)c1` (stereo not given), which Activity is on record?
The Activity was under 25%.

Which Activity does the source give for `CCOC(=O)C1=C(C)NC(=S)NC1c1cc(OC(C)=O)ccc1OC(C)=O` (stereo not given) here?
Its Activity is 56.2%.

For `CCOC(=O)C1=C(C)NC(SCC)=NC1c1cccc(O)c1` (stereo not given), which Activity is on record?
The Activity was under 25%.

Which Activity does the source give for `CCOC(=O)C1=C(C)NC(=S)N(C(C)=O)C1c1cccc(O)c1` (stereo not given) here?
The Activity was 36.9%.

How did the Activity turn out when `CCOC(=O)C1=C(C)NC(=S)NC1c1cccc(OC(C)=O)c1` (stereo not given) was run?
Its Activity is 49.7%.

With `CCOC(=O)C1=C(C)NC(=S)NC1c1cc(O)ccc1[N+](=O)[O-]` (stereo not given) as the compound, how does the Activity read?
Its Activity is under 25%.

With `CCOC(=O)C1=C(C)NC(=S)N(C(C)=O)C1c1cccc(OC(C)=O)c1` (stereo not given) as the compound, how does the Activity read?
Its Activity is 39.3%.

For `CCOC(=O)C1=C(C)N=C(SCc2ccccc2)NC1c1cccc(O)c1` (stereo not given), which Activity is on record?
The Activity was under 25%.

same assay, conditions: Homo sapiens

For `CCOC(=O)C1=C(C)NC(=S)NC1c1cc(O)ccc1O` (stereo not given), which Activity is on record?
Its Activity is “Active”.

tested on: HeLa; test: Induction of monoastral spindles in HeLa cells after 7 hrs; type: functional, cell-based; conditions: Homo sapiens; in short: as §1

How did the IC50 turn out when `CCOC(=O)C1=C(C)NC(=S)NC1c1cccc(OC(C)=O)c1` (stereo not given) was run?
Its IC50 is 50 µM.

`CCOC(=O)C1=C(C)NC(=S)N(C(C)=O)C1c1cccc(OC(C)=O)c1` (stereo not given) was tested. Which IC50 did it give?
Its IC50 is 62.5 µM.

tested on: HeLa; test: Induction of monoastral spindles in HeLa cells at 100 uM after 7 hrs; type: functional, Homo sapiens; conditions: not given; in short: as §1

Which Activity does the source give for `CCOC(=O)C1=C(C)N(CCOCCOCCO)C(=S)NC1c1cccc(O)c1` (stereo not given) here?
The Activity was 13.6%.

`CCOC(=O)C1=C(C)NC(=S)NC1c1ccc(OCCOCCOCCO)c(O)c1` (stereo not given) was tested. Which Activity did it give?
The Activity was 10.3%.

`CCOC(=O)C1=C(C)NC(SCC)=NC1c1cccc(O)c1` (stereo not given) was tested. Which Activity did it give?
The Activity was under 25%.

How did the Activity turn out when `CCOC(=O)C1=C(C)NC(=S)NC1c1cccc(OC(C)=O)c1` (stereo not given) was run?
The Activity was 89.6%.

Which Activity does the source give for `CCOC(=O)C1=C(C)NC(=S)N(C(C)=O)C1c1cccc(OC(C)=O)c1` (stereo not given) here?
The Activity was 83.5%.

How did the Activity turn out when `CCOC(=O)C1=C(C)N=C(SCc2ccccc2)NC1c1cccc(O)c1` (stereo not given) was run?
Its Activity is under 25%.

molecular target: T1, Kinesin-like protein KIF11 (Homo sapiens); test: Inhibition of Eg5 ATPase activity expressed in Escherichia coli at 500 uM after 12 hrs; type: functional; conditions: not given
In short: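 Basal (no microtubules) steady-state ATPase of Eg5 2–386 at 1.0 µM, pyruvate kinase/lactate dehydrogenase-coupled assay, room temperature, duplicate, 2.5% DMSO; top concentration 500 µM. Acetylated analogues alternatively preincubated (2 mM) 12 h at 37 °C in DMEM + 10% FBS before basal ATPase measurement.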

How did the Activity turn out when `CCOC(=O)C1=C(C)N(CCOCCOCCO)C(=S)NC1c1cccc(O)c1` (stereo not given) was run?
Its Activity is “inactive”.

How did the Activity turn out when `CCOC(=O)C1=C(C)NC(=S)NC1c1ccc(OCCOCCOCCO)c(O)c1` (stereo not given) was run?
Its Activity is “inactive”.

Which Activity does the source give for `CCOC(=O)C1=C(C)NC(=S)NC1c1ccc(O)c(O)c1` (stereo not given) here?
Its Activity is “inactive”.

For `CCOC(=O)C1=C(C)NC(=S)NC1c1cc(OC(C)=O)ccc1OC(C)=O` (stereo not given), which Activity is on record?
Its Activity is “inactive”.

Which Activity does the source give for `CCOC(=O)C1=C(C)NC(SCC)=NC1c1cccc(O)c1` (stereo not given) here?
Its Activity is “inactive”.

How did the Activity turn out when `CCOC(=O)C1=C(C)NC(=S)N(C(C)=O)C1c1cccc(O)c1` (stereo not given) was run?
Its Activity is “inactive”.

For `CCOC(=O)C1=C(C)NC(=S)NC1c1cccc(OC(C)=O)c1` (stereo not given), which Activity is on record?
The Activity was “inactive”.

For `CCOC(=O)C1=C(C)NC(=S)NC1c1cc(O)ccc1[N+](=O)[O-]` (stereo not given), which Activity is on record?
Its Activity is “inactive”.

With `CCOC(=O)C1=C(C)NC(=S)NC1c1cc(O)ccc1O` (stereo not given) as the compound, how does the Activity read?
Its Activity is “inactive”.

Which Activity does the source give for `CCOC(=O)C1=C(C)NC(=S)N(C(C)=O)C1c1cccc(OC(C)=O)c1` (stereo not given) here?
Its Activity is “inactive”.

Which Activity does the source give for `CCOC(=O)C1=C(C)N=C(SCc2ccccc2)NC1c1cccc(O)c1` (stereo not given) here?
The Activity was “inactive”.

molecular target: T2, Kinesin-like protein KIF11 (Homo sapiens, UniProt P52732); test: Inhibition of Eg5 ATPase activity expressed in Escherichia coli after 12 hrs; conditions: not given
T2 sequence (P52732 whole entry): T1 sequence (whole entry)

Which IC50 does the source give for `CCOC(=O)C1=C(C)NC(=S)N(C(C)=O)C1c1cccc(O)c1` (stereo not given) here?
Its IC50 is 3.8 µM.

How did the IC50 turn out when `CCOC(=O)C1=C(C)NC(=S)NC1c1cccc(OC(C)=O)c1` (stereo not given) was run?
Its IC50 is 3.9 µM.

How did the IC50 turn out when `CCOC(=O)C1=C(C)NC(=S)N(C(C)=O)C1c1cccc(OC(C)=O)c1` (stereo not given) was run?
Its IC50 is 5 µM.
